Here are results for 22 compounds from ChEMBL document CHEMBL5029184, “Colloidal Aggregators in Biochemical SARS-CoV-2 Repurposing Screens” (J Med Chem, 2021).

pIC50: −log10 of the molar value.

What is called pIC50 is −log10 of the IC50, conventionally taken in molar units.

Experiment [1] is filed under the species Sus scrofa. In words: Inhibition of porcine heart malate dehydrogenase assessed as reduction in enzyme inhibition at 3 times IC50 preincubated for 5 min followed by nicotinamide adenine dinucleotide addition and monitered for 90 sec in presence of 0.01% Triton-X100 by spectrophotometric method relative to control. It is filed as tissue-based. Set-up: scale not given: the % may be the effect or the level left. Put shortly: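 After a 5 min room-temperature incubation, the rate was read over 90 s and compared with the negative control. The value is the percent change in inhibition with detergent; triplicate.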

A short description of experiment [2]: Inhibition of porcine heart malate dehydrogenase preincubated for 5 min followed by nicotinamide adenine dinucleotide addition and monitered for 90 sec by spectrophotometric method. The class given is tissue-based, Sus scrofa. Put shortly: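 Porcine heart MDH was used at 2 nM final in 50 mM KPi pH 7 at room temperature. Compound was added from 100× DMSO stock (1% DMSO final) and incubated 5 min. Reactions were followed 90 s spectrophotometrically, with initial rates divided by the negative-control rate. Concentration–response used three replicates per concentration to give IC50 and Hill slope.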

The nature of experiment [3]: Inhibition of SARS CoV2 C-terminal His6-tagged 3CL protease (3264 to 3569 residues) expressed in Escherichia coli BL21 DE3 using rr-K(MCA)-ATLQAIAS-K(DNP)-COOH preincubated for 1 hr followed by substrate addition and measured after 1 hr in presence of 0.05% Tween-20. Set-up: species or system Severe acute respiratory syndrome coronavirus 2. In short, it runs like this: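 Purified recombinant 3CL-Pro at 50 nM final with quenched fluorogenic peptide at 10 μM final (KM), in 20 mM Tris, 150 mM NaCl, 1 mM EDTA, 1 mM DTT, 0.05% Tween-20, pH 7.4. Drug and enzyme were preincubated 1 h at 37 °C, then substrate was added and fluorescence followed 1 h.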

The species named for experiment [4] is Sus scrofa. Kind of experiment: Inhibition of porcine heart malate dehydrogenase assessed as critical aggregation concentration preincubated for 5 min followed by nicotinamide adenine dinucleotide addition and monitered for 90 sec by spectrophotometric method. It is filed as tissue-based.
Experiment [5] can be described thus: Inhibition of SARS-Cov2 N-terminal full-length MBP-tagged 3CL protease expressed in Escherichia coli using DABCYL-KTSAVLQSGFRKME-EDANS as substrate preincubated for 30 mins followed by substrate addition and measured after 3 hrs by fluorescence assay. Set-up: species or system Severe acute respiratory syndrome coronavirus 2.
Experiment [6] in a line: Inhibition of SARS-COV2 main protease. Set-up: species or system Severe acute respiratory syndrome coronavirus 2.
The target in experiment [7] is T1, Angiotensin-converting enzyme 2 (Homo sapiens, UniProt Q9BYF1). Kind of experiment: Inhibition of recombinant SARS-COV2 His-tagged S-RBD binding to recombinant human ACE2 expressed in HEK293T cells incubated for 0.5 hrs by alpha screen assay. The class given is cell-based. In general terms: Bead proximity is the source of the signal in Alpha formats.
Experiment [8] in a line: Inhibition of SARS-COV2 N-terminal MBP-tagged 3CL protease using DABCYL-KTSAVLQSGFRKME-EDANS as substrate measured upto 30 mins by FRET assay. Set-up: species or system Severe acute respiratory syndrome coronavirus 2.
For experiment [9], the target named is T1, Angiotensin-converting enzyme 2. Kind of experiment: Inhibition of recombinant human ACE2 using MCA-Tyr-Val-Ala-Asp-Ala-Pro-Lys(DNP)-OH as substrate preincubated for 15 mins followed by substrate addition and measured upto 15 mins by fluorescence assay.

T1 sequence (Q9BYF1 whole entry): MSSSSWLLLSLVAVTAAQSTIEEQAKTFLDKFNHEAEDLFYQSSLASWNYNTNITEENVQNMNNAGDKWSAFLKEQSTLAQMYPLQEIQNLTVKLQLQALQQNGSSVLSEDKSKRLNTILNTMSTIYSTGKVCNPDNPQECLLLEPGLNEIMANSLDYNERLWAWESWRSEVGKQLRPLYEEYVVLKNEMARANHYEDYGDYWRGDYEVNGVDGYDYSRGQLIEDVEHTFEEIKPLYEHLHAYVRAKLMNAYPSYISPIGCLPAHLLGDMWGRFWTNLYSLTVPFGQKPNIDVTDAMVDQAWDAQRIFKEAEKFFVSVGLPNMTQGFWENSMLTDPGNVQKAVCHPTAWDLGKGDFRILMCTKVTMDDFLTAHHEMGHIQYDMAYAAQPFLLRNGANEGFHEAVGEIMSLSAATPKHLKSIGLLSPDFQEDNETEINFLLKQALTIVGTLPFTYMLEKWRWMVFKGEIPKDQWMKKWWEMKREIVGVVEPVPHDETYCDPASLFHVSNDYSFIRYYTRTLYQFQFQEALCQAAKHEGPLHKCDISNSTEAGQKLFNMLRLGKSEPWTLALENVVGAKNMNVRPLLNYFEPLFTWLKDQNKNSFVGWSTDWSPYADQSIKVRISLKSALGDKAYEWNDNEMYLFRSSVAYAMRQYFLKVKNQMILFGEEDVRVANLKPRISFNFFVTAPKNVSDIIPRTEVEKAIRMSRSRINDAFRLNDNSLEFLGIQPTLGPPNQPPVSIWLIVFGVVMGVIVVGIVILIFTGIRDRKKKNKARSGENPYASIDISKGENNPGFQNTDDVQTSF

`Cc1cc(-c2ccc(/N=N/c3ccc4c(S(=O)(=O)O)cc(S(=O)(=O)O)c(N)c4c3O)c(C)c2)ccc1/N=N/c1ccc2c(S(=O)(=O)O)cc(S(=O)(=O)O)c(N)c2c1O` [EVANS BLUE]: the Activity in the experiment filed under Sus scrofa [1] was determined as 64%. Besides, the pIC50 in [2] was 8.00.
Turning to `C/C(=C\c1ccc(C(=O)O)cc1)c1ccc2c(c1)C(C)(C)CCC2(C)C`, the Activity in the experiment filed under Sus scrofa [1] turned out to be 83%. The figures for the pIC50 in [3], in [2] and in [5] were < 3.70, 5.36 and 4.45, respectively. The CAC in the experiment listed under Sus scrofa [4] was 5.2 µM.
For the compound `Cc1c(-c2ccc(O)cc2)n(Cc2ccc(OCCN3CCCCCC3)cc2)c2ccc(O)cc12`, the Activity in the experiment listed under Sus scrofa [1] worked out at 70%.
For `Cc1cc(O)c2c(=O)c3c(O)cc(O)c4c5c(O)cc(O)c6c(=O)c7c(O)cc(C)c8c1c2c(c34)c(c78)c65` [HYPERICIN], the Activity in the experiment filed under Sus scrofa [1] came to 83%. The pIC50 in [6] is 4.71; in experiment [2], 6.82. Also, in the experiment filed under Sus scrofa [4], the CAC worked out at 0.3 µM.
For the compound `O=C1C=C2CC3(O)COc4c(ccc(O)c4O)C3=C2C=C1O` (stereo unspecified) [HEMATEIN], in the experiment listed under Sus scrofa [1], the Activity was 24%. Also, the pIC50 in experiment [3] is < 3.70; in experiment [2] it was 5.12; in experiment [7], 5.00. In addition, in the experiment filed under Sus scrofa [4], the CAC came out at 123 µM.
Consider `Cc1cc2c(C(C)C)c(O)c(O)c(C=O)c2c(O)c1-c1c(C)cc2c(C(C)C)c(O)c(O)c(C=O)c2c1O` [GOSSYPOL], for which the Activity in the experiment listed under Sus scrofa [1] is 92%. The pIC50 in experiment [3] is < 3.70; in [2], 6.09; in [5], 4.40. Also, the CAC in the experiment filed under Sus scrofa [4] was determined as 34 µM.
Consider `c1ccc(-c2ccc(C(c3ccccc3)n3ccnc3)cc2)cc1` (stereo unspecified) [BIFONAZOLE], for which the pIC50 in experiment [2] was 4.77.
Consider `COc1c2ccc(-c3ccccc3)oc-2cc(=O)c1C` [DRACORHODIN], for which, in the experiment filed under Sus scrofa [1], the Activity stood at 86%. Besides, the CAC in the experiment listed under Sus scrofa [4] is 22 µM. The same compound showed a pIC50 in experiment [2] of 5.11.
For `Cc1cc(O)c2c(c1)C(=O)c1cc(O)cc(O)c1C2=O` [EMODIN], in the experiment filed under Sus scrofa [4], the CAC was determined as 6 µM. In experiment [2], this compound gave a pIC50 of 4.90.
As for `CC(C)=CC[C@@H](O)C1=CC(=O)c2c(O)ccc(O)c2C1=O`, the Activity in the experiment filed under Sus scrofa [1] turned out to be 92%. In the experiment filed under Sus scrofa [4], the CAC came to 7.7 µM.
As to `O=C(O)c1ccc(N2C(=O)/C(=C\c3ccc(-c4ccc([N+](=O)[O-])cc4)o3)C=C2c2ccccc2)cc1`, the Activity in the experiment listed under Sus scrofa [1] was 75%. Moreover, the pIC50 in experiment [3] is 4.00; in [2] it was 6.44; in [8], 4.74. The CAC in the experiment listed under Sus scrofa [4] amounted to 6.2 µM.
As for `O=c1c(O)c(-c2cc(O)c(O)c(O)c2)oc2cc(O)cc(O)c12` [MYRICETIN], the CAC in the experiment listed under Sus scrofa [4] amounted to 7.4 µM. Further, the pIC50 in [7] is 5.00.
For the compound `C[C@@H](NCCCc1cccc(C(F)(F)F)c1)c1cccc2ccccc12`, the Activity in the experiment filed under Sus scrofa [1] came out at 81%. Also, in the experiment listed under Sus scrofa [4], the CAC is 53 µM. Besides, the pIC50 in experiment [2] was 4.13; in [9], 4.55.
As to `Oc1c(I)cc(Cl)c2cccnc12` [CLIOQUINOL], the Activity in the experiment listed under Sus scrofa [1] was 57%. The same compound showed a pIC50 in experiment [2] of 5.37.
Take `O=C1c2c(O)cccc2Cc2cccc(O)c21` [ANTHRALIN]: in the experiment filed under Sus scrofa [1], the Activity is 93%. In addition, the CAC in the experiment filed under Sus scrofa [4] is 4.5 µM. The compound also gave a pIC50 in experiment [2] of 5.60.
For `COc1ccc(-c2ccc3cc(C(=O)O)ccc3c2)cc1C12CC3CC(CC(C3)C1)C2`, the Activity in the experiment filed under Sus scrofa [1] stood at 77%. In addition, the CAC in the experiment listed under Sus scrofa [4] is 9.2 µM. In experiment [2], this compound had a pIC50 of 4.85.
Take `O=C(O)c1cccc(CN2C(=O)/C(=C(\c3ccccc3)c3ccc(Cl)cc3)c3ccccc32)c1`: the Activity in the experiment listed under Sus scrofa [1] stood at 22%. The pIC50 was < 3.70 in experiment [3], 4.62 in experiment [2] and 4.45 in [5]. For the same compound, the CAC in the experiment filed under Sus scrofa [4] was determined as 49 µM.
Consider `Brc1c(Br)c(Br)c2[nH]nnc2c1Br` [TETRABROMOBENZOTRIAZOLE], for which the Activity in the experiment filed under Sus scrofa [1] was 61%. Besides, the pIC50 in experiment [2] is 4.84; in experiment [8], 5.40.
Consider `CC(C)(C)[C@H]1CC[C@H](CC2=C(O)C(=O)c3ccccc3C2=O)CC1` [BUPARVAQUONE], for which the Activity in the experiment listed under Sus scrofa [1] was determined as 90%. Moreover, the CAC in the experiment filed under Sus scrofa [4] came to 32 µM. Further, the pIC50 in [2] is 5.09.
For the compound `COC(=O)C1=C(C)NC(C)=C(C(=O)OC(C)(C)CN(C)CCC(c2ccccc2)c2ccccc2)C1c1cccc([N+](=O)[O-])c1` (stereo unspecified) [LERCANIDIPINE], the Activity in the experiment filed under Sus scrofa [1] was determined as 95%. The pIC50 in [3] is < 3.70; in [2], 5.66. Also, the CAC in the experiment listed under Sus scrofa [4] amounted to 4 µM.
With `COC(=O)C1=C(C)NC(C)=C(C(=O)OCCN2CCN(C(c3ccccc3)c3ccccc3)CC2)C1c1cccc([N+](=O)[O-])c1` (stereo unspecified) [MANIDIPINE 6300], the Activity in the experiment listed under Sus scrofa [1] was 92%. The pIC50 was < 4.00 in experiment [3] and 5.70 in experiment [2]. Besides, in the experiment listed under Sus scrofa [4], the CAC was 2.8 µM.
Consider `Cc1c(C)c2c(c(C)c1O)CCC(C)(CCCC(C)CCCC(C)CCCC(C)C)O2` (stereo not drawn) [alpha-TOCHOPHEROL], for which the Activity in the experiment filed under Sus scrofa [1] was found to be 69%. The CAC in the experiment listed under Sus scrofa [4] is 1.5 µM. In addition, the pIC50 in [2] was 7.10.
